Most compounds without a hit are left out; they make up all but 6.4% or so of the library.
Ecoli tolC: growth inhibitors of E. coli BW25113 tolC mutant; OD615; growth inhibition, % at 10 µM (by protocol); hit rate 2.2% among 65,000;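 active means growth inhibition at or above a cutoff equal to the mean over every tested compound plus 3 SD, cut at about 60% in these data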;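 further: growth measured after 20 h incubation at 37 °C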
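Test system: tolC-deleted E. coli BW25113 | Medium: LB with kanamycin 50 µg/mL | Compound dosing: Single concentration, 10 µM final per compound | Schedule: 37 °C, 20 h exposure | Measured by: OD at 615 nm | Evaluation: Percent growth inhibition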
H69AR growth 86K: blocks growth of human H69AR lung tumor cells; viability, % at 10 µM; hit rate 6% among 85,000; AID 598; H69AR lung tumor viability, ATP luminescence, 72 h; hits give low values;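 active means viability at or below 40%; inactive means viability above 40%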;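 further: multidrug resistant small cell line overexpressing MRP-1 efflux transporter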
Jurkat viability: cytotoxicity toward Jurkat cells; Jurkat E6.1 viability, ATP luminescence, 48 h; hit rate 1.2% among 56,000; inhibition, % at 4 µM;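 active means inhibition above the mean inhibition of all tested compounds plus 3 SD, cut at about 28% in these data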
Ecoli WT expand: E. coli BW25113 growth inhibition, expanded screen. hit rate 0.15% among 98,000. growth inhibition, % at 100 µM. OD600 absorbance;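 active means growth inhibition above about 50% at one test dose, limit read from the data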;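 further: growth measured after 20 h incubation at 37 °C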
Lung fibro prol: blocks proliferation of human lung fibroblasts; hit rate 1.1% among 85,000; LL 47 human lung fibroblast viability, ATP luminescence; hits give low values; AID 719; viability, % at 10 µM;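 active means viability at or below 50% in the single dose screen; inactive means viability above 50%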;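 further: compound exposure lasted 72 h before the ATP readout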
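test system = LL 47 human lung fibroblasts | amount = 1,150 fibroblasts seeded per well | medium = 15% FBS in IMEM | times = overnight cell rest, 72 h compound treatment at 37 °C | measured by = CellTiter-Glo luminescence measuring cellular ATP | read-out = viability percentage against median untreated-cell control | benchmarks = cell-only wells, no compound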
HUVEC prolif 384: human endothelial cell proliferation inhibition; HUVEC proliferation, CellTiter-Glo luminescence, 72 h; hits give low values; viability, % at 10 µM (by protocol); hit rate 1.1% among 86,000; AID 648;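 active means viability at or below 30%; inactive means viability above 30%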
Numbers stand for hits; n = inactive; x = no result shown.

SMILES | Ecoli tolC | H69AR growth 86K | Jurkat viability | Ecoli WT expand | Lung fibro prol | HUVEC prolif 384
CCOC(=O)c1[nH]c(C)c(C(=O)c2cc(F)ccc2F)c1C | n | 30 | 88 | n | n | n
CCCOc1ccccc1N/C(=N/c1nc(C)cc(C)n1)NC(=O)Nc1ccc(Cl)cc1 | x | x | x | n | x | x
CC1CCc2c(sc(NC(=O)CSc3ncnc4c3cnn4-c3ccccc3Cl)c2C#N)C1 (configuration not stated) | x | n | x | n | n | n
O=C(CSc1nnc2scc(-c3ccccc3)n12)NCC1CCCO1 (configuration not stated) | n | n | n | n | n | n
CC(C)Sc1nc(SCC(=O)NCc2ccco2)c2c3c(sc2n1)COC(C)(C)C3 | n | 34 | x | n | n | n
c1coc(C2Nc3cccc4cccc(c34)N2)c1 | n | 6.7 | n | n | n | n
Cc1onc(-c2c(Cl)cccc2Cl)c1C(=O)N1CCCc2ccccc21 | x | 11.8 | x | n | n | n
COc1ccc(N2CCN(C(=O)c3ccc(CS(=O)(=O)c4ccc(OC)cc4)o3)CC2)cc1 | n | n | n | n | n | n
CSc1ccc(-c2nc3cnccn3c2Nc2ccc3c(c2)OCO3)cc1 | x | x | x | n | x | x
Clc1ccc(-c2nc3cnccn3c2Nc2ccc3c(c2)OCO3)cc1 | x | 25 | x | n | n | n
c1ccc2c(c1)nc(NCC1CCCO1)c1nnnn12 (configuration not stated) | n | n | n | n | n | n
CCOC(=O)N/N=C(/C)c1ccc([N+](=O)[O-])o1 | x | n | x | 51.0 | n | n
O=c1[nH]c(=O)n(Cc2ccccc2)c2nc(-c3ccco3)cc(C(F)(F)F)c12 | n | 31.1 | n | n | n | n
N#CC1=C2SCN(Cc3ccco3)CN2C(=O)CC1c1ccccc1F (configuration not stated) | x | 40.0 | x | n | n | n
CCOC(=O)c1cccc(NC(=O)c2cc3sccc3n2C)c1 | 73.4 | n | n | n | n | n
CCOc1c2ccc(C(=O)N[C@H](C)C3CCCCC3)cc2nn1CC | x | x | x | n | x | x
CCC1Cc2c(nc3c4c(nc(N5CCOCC5)c(C#N)c24)NC(C)=N3)O1 (configuration not stated) | n | n | n | x | n | n
COC(=O)c1c(C(=O)OC)n(CCCN)c2ccc(C)cc12 | n | n | x | n | n | n
N#CC1=C(N)Oc2cc3ccccc3cc2C1c1cccs1 (configuration not stated) | x | 21.0 | x | n | n | n
COC(=O)C1=C(NC(=O)c2ccc(C)c(C)c2)CCS1 | n | x | n | n | x | x
CCOC(=O)c1cc(NC(=O)N2CCCCC2)c(C)nc1C | n | n | x | n | n | n
CCc1cc(/C(Cc2ccc3ccccc3n2)=N\O)c(O)cc1O | 97 | x | n | n | x | x
COc1ccc2[nH]c(=O)c(CN(C(=O)C3CCCO3)c3ccc(C)cc3)cc2c1 (configuration not stated) | n | n | n | n | n | n
COc1ccc(-c2cc3nc(C)cc(N4CC(C)CC(C)C4)n3n2)cc1 (configuration not stated) | x | n | x | x | n | n
NS(=O)(=O)c1cccnc1Nc1c(Cl)cccc1Cl | x | x | x | n | x | x
SMILES | Ecoli tolC | H69AR growth 86K | Jurkat viability | Ecoli WT expand | Lung fibro prol | HUVEC prolif 384
CCOc1cccc(NC(=O)CSc2nc(C)c3c(c2C#N)CCCC3)c1 | x | n | x | n | n | n
N#Cc1cc(-c2ccc(Cl)cc2)cn(Cc2c(Cl)cccc2Cl)c1=O | x | x | x | n | x | x
Cc1ccc(-n2c(C)cc(C(=O)COC(=O)c3c(C)noc3C)c2C)cc1 | 82.4 | n | n | n | n | n
CCCCCCn1c(SCC(=O)Nc2cc(C)on2)nc2ccccc2c1=O | n | 7.0 | n | n | n | n
CCOC(=O)c1ccc(NC(=O)CSc2nnc(Cn3c(=O)sc4ccccc43)n2C)cc1 | n | 16 | n | n | n | n
O=C(NNC1=C(C(=O)C(F)(F)F)CCC1)c1ccccc1O | x | 29.7 | x | n | n | 6.8
Cc1ccc2nc(NCc3ccccc3)[nH]c2c1 | n | 22 | x | n | n | n
COc1ccc(Cl)c(NCCC(=O)O)c1 | n | n | n | n | n | n
Cc1ccc2c(c1)cc(CN(Cc1ccc3c(c1)OCO3)S(=O)(=O)c1ccccc1)c1nnnn12 | n | 30.9 | n | n | n | n
CCOC(=O)c1sc2c(c1C)C(c1cccs1)C1=C(CCCC1=O)N2 (configuration not stated) | 80.0 | n | n | n | n | n
CCOC(=O)c1[nH]c2ccc(F)cc2c1NC(=O)CN1CCN(C/C=C/c2ccccc2)CC1 | 98 | 3.6 | n | n | 14 | 2.6
CCOC(=O)c1ccc2c(c1)NC(=O)C(N1CCN(c3ccc(OC)cc3)CC1)S2 (configuration not stated) | n | 31 | n | n | 46 | n
